The list is not random: actives were taken first. Their share in the collection is about 0.4%.
PDI inh: PDI (human) enzyme inhibition; AID 588391; P07237; PDI insulin aggregation turbidity, A650, 90 min; inhibition, % at 10 µM; hit rate 0.052% among 350,000;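 active means mean inhibition across replicates of 30% or more, whatever share of single replicates reach that level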
Target sequence (P07237 whole entry, looked up): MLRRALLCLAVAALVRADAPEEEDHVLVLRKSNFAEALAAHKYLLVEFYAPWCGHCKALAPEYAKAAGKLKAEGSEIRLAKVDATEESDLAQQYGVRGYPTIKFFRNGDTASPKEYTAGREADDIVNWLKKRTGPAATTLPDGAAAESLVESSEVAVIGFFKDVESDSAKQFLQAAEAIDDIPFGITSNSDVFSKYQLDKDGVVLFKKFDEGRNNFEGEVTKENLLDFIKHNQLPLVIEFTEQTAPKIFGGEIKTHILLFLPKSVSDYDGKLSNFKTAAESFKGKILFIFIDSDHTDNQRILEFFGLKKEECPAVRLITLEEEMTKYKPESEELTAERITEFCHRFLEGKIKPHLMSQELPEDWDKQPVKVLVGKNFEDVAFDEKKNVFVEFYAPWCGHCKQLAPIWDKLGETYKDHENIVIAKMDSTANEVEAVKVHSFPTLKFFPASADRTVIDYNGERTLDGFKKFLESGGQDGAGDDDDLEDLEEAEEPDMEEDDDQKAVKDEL
TbMetRS inhib: Trypanosoma brucei MetRS inhibition. hit rate 0.4% among 360,000. purified T. brucei MetRS, ATP depletion, Kinase-Glo luminescence. inhibition, % at 11.9 µM;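 active means inhibition above a per-plate cutoff of the control wells' mean inhibition plus 3 SD, cut at about 5.5% in these data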
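Dosing: 11.9 µM single point; system: parasite MetRS enzyme; technique: luminescence of leftover ATP; times: 15 min enzyme-compound preincubation, 2 h reaction, 10 min detection, 25 °C; replicates: each compound tested once; read-out basis: percent inhibition relative to median high and low control wells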
ERp5 inh: inhibitors of human ERp5; AID 651711; hit rate 0.05% among 350,000; Q15084; inhibition, % at 9.99 µM; ERp5 insulin aggregation, absorbance 650 nm, 90 min;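 active means mean replicate inhibition above about 25%, with every replicate also reaching it, limit read from the data, passing the limit was not always enough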
TbMetRS confirm: confirmation of Trypanosoma brucei MetRS inhibitors; shares compounds with TbMetRS inhib; inhibition, % at 11.9 µM; AID 624412; hit rate 93% among 1,400; T. brucei MetRS enzyme, luminescence (ATP depletion); in the data active means inhibition above about 7%
Jurkat tox: kills Jurkat cells in T. brucei MetRS counterscreen; inhibition, % at 8.3 µM; hit rate 12% among 1,400; shares compounds with TbMetRS inhib; Jurkat cells viability, ATP luminescence; in the data active means inhibition above about 15%
Tb MetRS inh FP: inhibits T. brucei methionyl tRNA synthetase in orthogonal FP test; shares compounds with TbMetRS inhib; purified T. brucei MetRS, fluorescence polarization; inhibition, % at 11.9 µM; hit rate 44% among 1,400; AID 651607; in the data active means inhibition above about 17%
Numbers stand for hits.

For O=C1CC(c2nc3ccccc3[nH]2)CN1c1cccc(C(F)(F)F)c1 (configuration not stated) the results were PDI inh inactive, TbMetRS inhib 21, ERp5 inh inactive, TbMetRS confirm 27, Jurkat tox inactive and Tb MetRS inh FP inactive.
Screening O=C(C1=C[C@@H](c2ccc3c(c2)OCO3)C[C@@H](OCc2ccc(CO)cc2)O1)N1CCN(Cc2ccccc2)CC1 returned ERp5 inh inactive.
`C[C@H]1CN([C@@H](C)CO)C(=O)c2cc(-c3ccncc3)cnc2O[C@H]1CN(C)C(=O)Nc1ccc2c(c1)OCO2` gave ERp5 inh inactive.
Screening C[C@H](CO)N1C[C@H](C)[C@H](CN(C)C)Oc2cc(-c3cccc(C(=O)N(C)C)c3)ccc2S1(=O)=O returned ERp5 inh inactive.
O=C(Cc1ccccn1)N1CC(=O)N2[C@H](CO)[C@@H](c3ccc(C#CC4CCCC4)cc3)[C@@H]2C1 was read as ERp5 inh inactive.
`CC(=O)c1ccc(N2CCN(C(=O)CCCn3c(=O)[nH]c4ccccc4c3=O)CC2)cc1` gave PDI inh inactive, TbMetRS inhib 23.1, ERp5 inh inactive, TbMetRS confirm 32.5, Jurkat tox inactive and Tb MetRS inh FP inactive.
Screening O=C(Cn1cc(C(=O)c2cccs2)c2ccccc21)NCC1CCCO1 (configuration not stated) returned PDI inh inactive and TbMetRS inhib inactive.
`C[C@@H]1CCCCO[C@@H](CN(C)C)[C@@H](C)CN([C@H](C)CO)C(=O)c2cc(NC(=O)C3CCCCC3)ccc2O1` gave ERp5 inh inactive.
Screening C[C@@H]1CN([C@@H](C)CO)C(=O)Cc2cc(NS(=O)(=O)c3cn(C)cn3)ccc2O[C@H]1CN(C)Cc1ccc(-c2ccccc2)cc1 returned ERp5 inh inactive.
C[C@H]1CN([C@@H](C)CO)C(=O)c2ccccc2-c2ccccc2CO[C@H]1CN(C)Cc1ccc(C(F)(F)F)cc1 was read as ERp5 inh inactive.
For C[C@@H]1CCCCO[C@H](CN(C)S(=O)(=O)c2cccs2)[C@H](C)CN([C@H](C)CO)C(=O)c2cc(NC(=O)Nc3ccccc3)ccc2O1 the results were ERp5 inh inactive.
For COc1cccc(CNC(=O)CSc2nnc3c(n2)[nH]c2ccc(C)cc23)c1 the results were PDI inh inactive, TbMetRS inhib 18.6, ERp5 inh inactive, TbMetRS confirm 78.5, Jurkat tox inactive and Tb MetRS inh FP 46.1.
`COc1ccc2[nH]c3nc(SCC(=O)Nc4cccc(NC(C)=O)c4)nnc3c2c1` gave PDI inh inactive, TbMetRS inhib inactive and ERp5 inh inactive.
For CC(=O)c1ccc(NC(=O)CNc2cc(S(=O)(=O)N3CCOCC3)ccc2N2CCCC2)cc1 the results were PDI inh inactive, TbMetRS inhib inactive and ERp5 inh inactive.
`O=C(Nc1ccccc1OC(F)F)c1ccc(-n2cncn2)c([N+](=O)[O-])c1` gave PDI inh inactive, TbMetRS inhib 18.8, ERp5 inh inactive, TbMetRS confirm 51.7, Jurkat tox inactive and Tb MetRS inh FP 21.8.
`O=C(CSc1nnc2c(n1)[nH]c1ccccc12)Nc1nncs1` gave PDI inh inactive, TbMetRS inhib 24, ERp5 inh inactive, TbMetRS confirm 43, Jurkat tox inactive and Tb MetRS inh FP 19.
Screening O=C(CN1CCN(Cc2ccc(Cl)cc2)CC1)N/N=C/c1c[nH]c2ccccc12 returned PDI inh inactive, TbMetRS inhib 8.4, TbMetRS confirm 31, Jurkat tox inactive and Tb MetRS inh FP inactive.
`Cc1ccc(NC(=O)CN(C)C(=O)COC(=O)C2=COCCO2)cc1` gave PDI inh inactive, TbMetRS inhib inactive and ERp5 inh inactive.
O=C1C=CCCN1C(=O)/C=C/c1ccccc1 was read as ERp5 inh inactive.
For O=C(O)c1ccc(Nc2nc3ccc(Cl)cc3[nH]2)cc1 the results were PDI inh inactive, TbMetRS inhib 11, ERp5 inh inactive, TbMetRS confirm 44, Jurkat tox inactive and Tb MetRS inh FP inactive.
CCC(=O)N1C[C@@H](C)[C@@H](OC)CN(C)C(=O)c2ccc(NC(=O)NC(C)C)cc2OC[C@H]1C was read as ERp5 inh inactive.
For C[C@@H]1CN([C@H](C)CO)C(=O)Cc2cc(NC(=O)CCN3CCOCC3)ccc2O[C@@H]1CN(C)Cc1ccncc1 the results were ERp5 inh inactive.
Cc1ccc(OCCCC(=O)N(C)CC(=O)Nc2c(C)cccc2C)cc1 was read as PDI inh inactive, TbMetRS inhib inactive and ERp5 inh inactive.
For CN(CC(=O)Nc1cccc(F)c1)C(=O)CCSc1ccc(F)cc1 the results were PDI inh inactive, TbMetRS inhib 15, ERp5 inh inactive, TbMetRS confirm 42, Jurkat tox inactive and Tb MetRS inh FP 20.
For COc1ccc(NC(=O)CSc2nc3ncccc3[nH]2)cc1OC the results were PDI inh inactive and TbMetRS inhib inactive.
For c1ccc(CNc2nc(NCc3cccs3)nc3ccsc23)cc1 the results were PDI inh inactive, TbMetRS inhib inactive and ERp5 inh inactive.
For CCN(CC)S(=O)(=O)c1ccc(OC)c(NC(=O)c2ccc(-n3cncn3)c([N+](=O)[O-])c2)c1 the results were PDI inh inactive, TbMetRS inhib 36.9, ERp5 inh inactive, TbMetRS confirm 81.4, Jurkat tox inactive and Tb MetRS inh FP 49.7.
For CC(=O)Nc1nonc1NC(C)=O the results were PDI inh inactive and TbMetRS inhib inactive.
`COc1ccc2c3c(n(C)c2c1)[C@@H](CO)N(S(C)(=O)=O)CC31CCN(Cc2cccnc2)CC1` gave ERp5 inh inactive.
For OC1(c2cccc(C(F)(F)F)c2)CCN(c2ccc(-c3ccccc3)nn2)CC1 the results were PDI inh inactive and TbMetRS inhib inactive.
`Cc1ccc2nc(/C(C#N)=C/c3ccc(O)c(O)c3)[nH]c2c1` gave PDI inh inactive, TbMetRS inhib inactive and ERp5 inh inactive.
`COc1cccc(CNC(=O)CSc2nc3ccc(C)cc3[nH]2)c1` gave PDI inh inactive, TbMetRS inhib 5.8, ERp5 inh inactive, TbMetRS confirm 20.3, Jurkat tox inactive and Tb MetRS inh FP inactive.
O=C(CC(F)(F)F)N1C[C@H]2[C@@H](c3ccccc31)[C@H](CO)N2C(=O)CN1CCOCC1 was read as ERp5 inh inactive.
`OC1(c2cccc(C(F)(F)F)c2)CCN(c2ncnc3c2[nH]c2ccccc23)CC1` gave PDI inh inactive, TbMetRS inhib 6.1, TbMetRS confirm 14, Jurkat tox 16 and Tb MetRS inh FP inactive.
COc1ccc(-c2cn(CC[C@H]3CC[C@H](NC(=O)Nc4ccc(F)cc4)[C@@H](CO)O3)nn2)cc1 was read as ERp5 inh inactive.
